Experiment: Toxicity liver stage against HepG2, at 10uM
Assay type: cell-based
Design: test concentration 10 uM, cell line HepG2-A16-CD81EGFP
Settings: human, HepG2-A16-CD81EGFP cells; read-out: INHIBITION
Procedure, shortened: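 Uninfected HepG2-A16-CD81EGFP cells, 3 × 10^3 per well, 1536-well, plated on prespotted compound at 10 μM final, parasite-free screening media added to match infected plates; puromycin 10 μM positive, DMSO 0.5% negative; run in parallel with 48 h PbLuc assay at 37 °C, 5% CO2; viability by CellTiter-Glo luminescence, normalized to controls.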

| SMILES | cytotoxicity at 10 µM |
| --- | --- |
| O=C(N[C@@H]1CN(Cc2ccoc2)[C@@H]2CCCO[C@@H]21)C1CC1 | 0.0515% |
| NC(=O)C1CCCN1Cc1ccccc1NC(=O)Cc1cccc(F)c1 (stereo not drawn) | 7.31% |
| CCN(CC)c1ccc2ccc(C(=O)O)cn12 | 1.42% |
| NC(=O)CN1CCCC(C(=O)N2CCC(Oc3ncccn3)CC2)C1 (stereo not drawn) | -41.6% |
| Cc1cnn(C2CN(Cc3nc(-c4ccccn4)no3)C2)c1 | 3.24% |
| O=C1N(c2ccsc2)CCC12CCCN(CC1CC1)C2 (stereo not drawn) | -79.4% |
| Cc1nc(CCN(C)C(=O)CN2C(=O)OC[C@@H]2c2ccccc2)no1 | -42.2% |
| O=C(NCc1ccccc1)[C@@H]1Cc2[nH]cnc2CN1CC1CC1 | 3.17% |
| NC(=O)CCn1cc(CNCCCc2ccncc2)c2ccccc21 | 7.28% |
| CCN(C(=O)NCCc1ccc(C)cc1C)C(C)CS(C)(=O)=O (stereo not drawn) | 11.3% |
| Cc1nnc(N2CCC(CS(N)(=O)=O)CC2)c(C#N)c1C | 2.12% |
| CCc1nn(-c2cc(Oc3cccc(C)c3)nc(C)n2)c(N)c1C#N | -9.8% |
| Cc1nc(NCc2cccc(F)c2)cc(C2CCNCC2)n1 | 2.79% |
| Cc1nnc(N2CCOC(Cn3cccn3)C2)c(C#N)c1C (stereo not drawn) | -8.47% |
| O=C(CCC1CC1)N1C[C@@H](CN2CCCC2)[C@@H](CO)C1 | -4.43% |
| O=C(c1ncccn1)N1C[C@@H]2CN(Cc3cccnc3)CCO[C@@H]2C1 | 7.67% |
| CC(C)CN1C[C@@H]2C[C@H](C(=O)NCc3cccnc3)[C@H](C1)O2 | 2.5% |
| COc1cccc(S(=O)(=O)NC(=O)CCC2CCCO2)c1 (stereo not drawn) | -14.7% |
| CCn1ncc(CN2CCN(C(=O)Cn3cc(Br)c(C)n3)CC2)c1C | 0.301% |
| Cc1cc(C2CCCN2Cc2ccn(C)c(=O)c2)no1 (stereo not drawn) | -9.03% |
| COc1ccc(COCC(O)CN(C)c2ccc(C)cc2C)cc1 (stereo not drawn) | 1.6% |
| CC(C)CCOc1ccc(C(C)NC(=O)Cn2cccnc2=O)cc1 (stereo not drawn) | -4.24% |

| SMILES | cytotoxicity at 10 µM |
| --- | --- |
| Cc1cc(C(=O)N2CCc3c(ncnc3N3CCOCC3)C2)[nH]n1 | -5.92% |
| CNC(=O)C1CCN(C(=O)c2ccn(-c3ccc(F)cc3)n2)CC1 | -2.7% |
| CCc1cc(=O)[nH]c(-c2ccc(NC(C)COC)nc2)n1 (stereo not drawn) | -146% |
| Cc1cccc(N2CCN(C(=O)CC3(O)CCCC3)C(C)C2)n1 (stereo not drawn) | 15.9% |
| CC(C1CCN(Cc2cnc(-c3cccs3)nc2)CC1)N(C)C (stereo not drawn) | -11.3% |
| O=C(COc1coc(CN2CCCCC2)cc1=O)Nc1ccc(Cl)cc1 | 3.48% |
| Nc1nnc(Cn2nnc(-c3ccccc3F)n2)s1 | 3.09% |
| CNc1cc(C)nc(N2CCC3(CC2)[C@H](O)C[C@@H]3OC)n1 | -6.72% |
| CNc1nc(CNC(=O)Nc2cccc(CN(C)C)c2)cs1 | -8.04% |
| CN(C)c1cccc(C(=O)Nc2cnn(Cc3ccncc3)c2)c1 | -9.19% |
| COc1cc(N2C[C@H]3CN(CCN4CCCC4)C(=O)[C@H]3C2)ncn1 | 12.7% |
| Cc1cc(SC(C)(C)C)ccc1NC(C)C(=O)NC(N)=O (stereo not drawn) | -5.36% |
| CC(C)CN1CC2(CCN(C(=O)C(O)c3cccc(Cl)c3)CC2)CC1=O (stereo not drawn) | -1.45% |
| NS(=O)(=O)N1CCc2ccc(NC(=O)Cc3ccc(F)cc3)cc21 | -9.06% |
| N#CCCNC(=O)CN1CC(n2cccn2)C1 | -7.29% |
| CCC(CC)c1cc(CNC(=O)N2CCCN(C(C)=O)CC2)on1 | -7.55% |
| CC(=O)Nc1ccc2c(c1)C1(CCOCC1)C(=O)N2c1ccsc1 | 5.56% |
| CCCSc1ncc(CN(C)CCN2CCCCC2)cn1 | -1.39% |
| Cc1nccc(N[C@H]2CN(C(=O)CCN3CCCC3=O)C[C@@H]2C(C)C)n1 | -6.3% |
| CC1CN(C)CCN1C(=O)c1ccc(-n2cnnc2)cc1 (stereo not drawn) | 2.84% |
| Cc1nc(C)n(CC2CCCN2CC(=O)Nc2ccncc2)n1 (stereo not drawn) | -1.73% |
| Cc1cc(C)nc(CN2CCOC(c3ccc(Cl)cc3)C2)n1 (stereo not drawn) | -2.43% |

| SMILES | cytotoxicity at 10 µM |
| --- | --- |
| Cc1nn(C)c(Cl)c1C1CCCN1CC(=O)NC1CCCC1 (stereo not drawn) | -3.78% |
| COc1ccc(OC)c(C(=O)N(C)Cc2ncc(C)c(OC)c2C)c1 | -4.3% |
| Cc1ccc(CNC(=O)NC2CCCN(c3ncccn3)C2)cn1 (stereo not drawn) | 3.08% |
| Cc1ccc(C(=O)N2CC[C@@]3(O)CCN(C(=O)N(C)C)C[C@H]3C2)cc1Cl | -45.5% |
| CN1CCCC(CNS(=O)(=O)N2CCc3ccccc3C2)C1 (stereo not drawn) | -4.32% |
| CN(C)C(=O)C1(Oc2ccc(Cl)cc2)CCNCC1 | 13.7% |
| CC(C)c1nc(N2CCC(N3CCCC(O)C3)CC2)c2cnn(C)c2n1 (stereo not drawn) | -127% |
| CCC(O)Cn1cc(C2=CCN(Cc3ccc(OC)cc3)CC2)cn1 (stereo not drawn) | -3.94% |
| Cc1cccc(C(=O)NCc2ccnc(N(C)C)c2)n1 | 3.22% |
| COc1ccc(C)cc1NS(=O)(=O)c1ccc(CCNC(C)=O)s1 | 0.549% |
| Cc1noc(C)c1CNC(=O)N1CCC(Cc2cnn(C)c2)C1 (stereo not drawn) | -8.66% |
| Cc1cc(C)nc(NCCC(=O)Nc2ccc(Cn3cncn3)cc2)n1 | -2.82% |
| CCc1nnc(Nc2cccc(C3CCN(CCO)CC3)n2)s1 | -6.41% |
| Cc1ccccc1OCC(O)CN1CCC(c2ccn[nH]2)CC1 (stereo not drawn) | 0.531% |
| O=C1CC[C@H]2CN(c3ncc(F)cn3)CC[C@H]2N1CCc1ccccn1 | 4.83% |
| c1ccc(COC[C@H]2CC[C@H]3[C@H](CCN3Cc3ccco3)O2)nc1 | -144% |
| COc1ccccc1OCC(=O)NS(=O)(=O)c1ccc(Cl)cc1F | 2.28% |
| O=C1NCC(C(=O)Nc2ncc(Cc3ccc(F)cc3)s2)N1 (stereo not drawn) | 0.639% |
| O=C(C1CCC1)N1CCN(C(=O)c2cnccn2)[C@H]2CS(=O)(=O)C[C@H]21 | -10.8% |
| COC(=O)c1cc(C(=O)N2CCN(C)CC2)n(-c2ccccc2)n1 | -13.2% |
| CC(=O)N1CCCC(c2ccnc(Nc3cnccn3)n2)C1 (stereo not drawn) | -12.5% |
| CCOC(=O)c1nnc2ccccc2c1N1CCN(CC)CC1 | -2.27% |

| SMILES | cytotoxicity at 10 µM |
| --- | --- |
| Cc1cc(-c2nnn(CCC(N)=O)n2)ccc1F | -8.71% |
| CSCC(C)(O)CNS(=O)(=O)Cc1ccc(F)cc1 (stereo not drawn) | -1.12% |
| COc1cccc(CNCc2ccc(NC(=O)NC(C)C)cc2)c1 | -11.1% |
| CC(NC(=O)N(C)Cc1ccsc1)c1ccc2c(c1)OCO2 (stereo not drawn) | -10.6% |
| CC(C)Oc1ccc(CNC(=O)C2CCC(=O)N2)cn1 (stereo not drawn) | 10.5% |
| COCCN1CC[C@@H]2O[C@H](COCc3csc(C)n3)CC[C@@H]21 | -76.7% |
| CSC(C)CCN(Cc1ccccn1)Cc1sccc1C (stereo not drawn) | -2.49% |
| COc1cccc2c(=O)n(CCN3CCNCC3)cnc12 | 0.623% |
| Cc1ccc(CN(C)Cc2ncc(C(C)(C)C)o2)o1 | -6.58% |
| CN(Cc1cncnc1)[C@@H]1CN(C(=O)c2ccco2)[C@@H]2CCCO[C@H]12 | -113% |
| Cc1cc(C(=O)N2CCCC(c3nccn3Cc3ccncc3)C2)no1 (stereo not drawn) | 0.471% |
| COc1ccc(CNC[C@H]2Cn3ccnc3CO2)cn1 | 8.73% |
| Cc1nccn1CCC1CCN(C(C)C)CC1 | -20.7% |
| CCC(=O)Nc1nnc2n(Cc3cccc(OC)c3)[nH]c(C)c1-2 | -9.24% |
| Cc1cncc(C(=O)N2CCN(c3cnn(C)c(=O)c3)CC2)c1 | -20.4% |
| CN1CCCC(N(C)C(=O)c2ccc(NC(=O)c3ccc[nH]3)cc2)C1 (stereo not drawn) | -11.4% |
| CN1[C@@H](C(=O)NCC2CC2)C[C@H]2CN(Cc3cccc(C#N)c3)C[C@H]21 | -8.22% |
| Cc1cc(=O)n(CC(=O)NCC2CCCO2)c(-c2cccc(Cl)c2)n1 (stereo not drawn) | -11% |
| C[C@@H]1C[C@@H]2CCN(C(=O)c3cnccn3)C[C@H]2O1 | -10.6% |
| CC(C)=CCN1C(=O)[C@@H]2CC[C@H]1CN(C(=O)CCc1nnc(Cl)[nH]1)C2 | 2.96% |
| Cc1cnn(CC2CN(Cc3ccc(-n4cccn4)cc3)CCO2)c1 (stereo not drawn) | -0.674% |
| Cc1nc(CN2CCC3(CCCN(Cc4ccoc4)C3)C2=O)cs1 (stereo not drawn) | -0.142% |

| SMILES | cytotoxicity at 10 µM |
| --- | --- |
| Fc1ccc(CN2CCO[C@H]3[C@H](OCCN4CCCC4)CC[C@@H]32)cc1 | 2.17% |
| OC1(CN2CCCC2)CCCN(Cc2ccc(F)cc2Cl)C1 (stereo not drawn) | 20.9% |
| CN(CC(=O)N1CCOC(CCc2ccccc2)C1)Cc1ccccn1 (stereo not drawn) | -1.83% |
| O=C(NCc1ccccc1)NCc1nc(-c2ccncc2)n[nH]1 | 0.449% |
| CCS(=O)(=O)NCC(=O)NC(c1cc(C)sc1C)C(C)C (stereo not drawn) | 3.77% |
| Cn1c(CN2CCC(O)CC2)nnc1C1CCCN(c2ccncc2)C1 (stereo not drawn) | 9.29% |
| COc1ccc(NC(=O)c2nc(C)sc2C(C)C)cn1 | 0.847% |
| COc1ccc(-c2ccnc(N)c2)c(C)c1 | 6.63% |
| Cc1ccnc2c1NC(=O)CN2C(=O)CCc1ccccc1 | -20.1% |
| Cc1cnn(C2CN(CC(=O)NCCc3ccsc3)C2)c1 | -3.86% |
| CC(=O)N1CC[C@@H]2O[C@@H](COCC(=O)N3CCCC3)CC[C@@H]21 | -7.73% |
| CN(C)C(=O)C1CCc2nnc(CNC(=O)c3ccc(Cl)cc3Cl)n21 (stereo not drawn) | 7.61% |
| Cc1nc(C)c(C)c(N2CCC(O)(c3ccc(F)cc3)CC2)n1 | -6.08% |
| Cc1ccccc1N1CCN(C(=O)CCc2nncn2C)C(C)C1 (stereo not drawn) | 3.34% |
| CN(C)CC1CCCCN1C(=O)c1ccc(N2CCOCC2)cc1 (stereo not drawn) | -0.0679% |
| CCCS(=O)(=O)N[C@H]1CN(c2ncccc2C(N)=O)C[C@@H]1C(C)C | 5.78% |
| COc1ccc(NC(=O)C2CC2)cc1OCc1cccnc1 | -50.5% |
| CCc1cc(N2CCSCC2)n2nc(C)c(C)c2n1 | -0.854% |
| COC(=O)c1cc(OC)ccc1NCC(=O)NCC(=O)N1CCCC1 | 0.431% |
| O=C(c1cc(CC2(NC3CCCCC3)COC2)no1)N1CCCCC1 | 7.65% |

— ChEMBL document CHEMBL4513216, “Probing the Open Global Health Chemical Diversity Library for Multistage-Active Starting Points for Next-Generation Antimalarials” (ACS Infect Dis, 2020)
